ChEMBL document CHEMBL1157912, “Impact of nature and length of linker incorporated in agonists on toll-like receptor 9-mediated immune responses” (J Med Chem, 2010)
The source made the active and inactive calls. No cut-off for these calls is given here.

Tests used:
[1] = biological target: T1, Toll-like receptor 9 (Homo sapiens) (UniProt Q9NR96); assay: Induction of TLR9-mediated immune stimulation in human PBMC assessed as IP10 production at 10 ug/ml after 24 hrs by luminex multiplex assay (RVb = 0.00 ng/ml)
T1 sequence (whole entry): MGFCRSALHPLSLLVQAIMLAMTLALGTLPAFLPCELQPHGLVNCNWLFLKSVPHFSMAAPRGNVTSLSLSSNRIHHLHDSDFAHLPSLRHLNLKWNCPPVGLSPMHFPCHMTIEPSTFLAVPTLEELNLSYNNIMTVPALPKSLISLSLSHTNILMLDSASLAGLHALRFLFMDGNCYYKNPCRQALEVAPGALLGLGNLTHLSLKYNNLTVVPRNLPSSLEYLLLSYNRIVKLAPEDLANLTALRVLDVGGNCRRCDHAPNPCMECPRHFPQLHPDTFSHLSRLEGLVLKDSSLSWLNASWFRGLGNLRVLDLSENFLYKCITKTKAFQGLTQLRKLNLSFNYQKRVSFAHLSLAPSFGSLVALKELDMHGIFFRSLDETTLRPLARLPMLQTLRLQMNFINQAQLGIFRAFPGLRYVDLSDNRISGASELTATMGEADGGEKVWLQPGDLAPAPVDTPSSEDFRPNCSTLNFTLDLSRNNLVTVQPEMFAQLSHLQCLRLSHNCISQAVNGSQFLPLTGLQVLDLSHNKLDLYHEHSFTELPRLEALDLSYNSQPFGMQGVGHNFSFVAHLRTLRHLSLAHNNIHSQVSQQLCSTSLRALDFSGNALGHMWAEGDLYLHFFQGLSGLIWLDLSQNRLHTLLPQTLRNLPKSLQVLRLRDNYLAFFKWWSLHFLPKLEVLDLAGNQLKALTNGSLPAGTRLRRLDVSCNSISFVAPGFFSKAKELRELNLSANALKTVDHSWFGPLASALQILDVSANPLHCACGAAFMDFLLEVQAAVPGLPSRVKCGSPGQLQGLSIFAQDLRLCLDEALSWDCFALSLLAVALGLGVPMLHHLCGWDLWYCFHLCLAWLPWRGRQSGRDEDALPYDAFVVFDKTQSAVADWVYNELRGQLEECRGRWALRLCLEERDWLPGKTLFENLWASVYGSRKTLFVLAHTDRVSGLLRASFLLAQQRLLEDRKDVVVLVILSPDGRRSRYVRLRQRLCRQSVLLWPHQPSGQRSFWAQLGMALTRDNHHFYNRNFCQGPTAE

[2] = test system: Mus musculus; assay: Immunostimulatory activity in C57BL/6 mouse assessed as increase in serum IL12 level at 1 mg/kg, sc after 2 hrs by ELISA; format: functional, organism-based; design: dose 1 mg/kg
How it was run: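 Female C57BL/6 mice (n=3) received a single subcutaneous agonist dose of 1 mg/kg. Blood was taken by retro-orbital bleeding 2 h later, and serum IL-12 was measured by sandwich ELISA. Values are the mean of three mice ± SD.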

[3] = biological target: T1, Toll-like receptor 9 (Homo sapiens); assay: Induction of TLR9-mediated immune stimulation in human PBMC assessed as IL6 production at 2 ug/ml after 24 hrs by luminex multiplex assay (RVb = 0.01 ng/ml)

SMILES | Activity [1] | Activity [2] | Activity [3]
Cc1cn([C@H]2C[C@H](O[C@@H]3C[C@@H](O)C[C@@H](OP(=O)(S)O[C@H]4C[C@H](n5cc(C)c(=O)[nH]c5=O)O[C@@H]4COP(=O)(S)O[C@H]4[C@@H](O)[C@H](n5ccc(N)nc5=O)O[C@@H]4COP(=O)(S)O[C@H]4C[C@H](n5cc(C)c(=O)[nH]c5=O)O[C@@H]4COP(=O)(S)O[C@H]4C[C@H](n5cc(C)c(=O)[nH]c5=O)O[C@@H]4COP(=O)(S)O[C@H]4C[C@H](n5ccc6c(=O)[nH]c(N)nc65)O[C@@H]4COP(=O)(S)O[C@H]4[C@@H](O)[C@H](n5ccc(N)nc5=O)O[C@@H]4COP(=O)(S)O[C@H]4C[C@H](n5cc(C)c(=O)[nH]c5=O)O[C@@H]4COP(=O)(S)O[C@H]4[C@@H](O)[C@H](n5cnc6c(=O)[nH]c(N)nc65)O[C@@H]4COP(=O)(S)O[C@H]4C[C@H](n5cc(C)c(=O)[nH]c5=O)O[C@@H]4COP(=O)(S)O[C@H]4[C@@H](O)[C@H](n5ccc(N)nc5=O)O[C@@H]4COP(=O)(S)O[C@H]4C[C@H](n5cc(C)c(=O)[nH]c5=O)O[C@@H]4CO)C3)[C@@H](COP(=O)(S)O[C@H]3[C@@H](O)[C@H](n4ccc(N)nc4=O)O[C@@H]3COP(=O)(S)O[C@H]3C[C@H](n4cc(C)c(=O)[nH]c4=O)O[C@@H]3COP(=O)(S)O[C@H]3C[C@H](n4cc(C)c(=O)[nH]c4=O)O[C@@H]3COP(=O)(S)O[C@H]3C[C@H](n4ccc5c(=O)[nH]c(N)nc54)O[C@@H]3COP(=O)(S)O[C@H]3[C@@H](O)[C@H](n4ccc(N)nc4=O)O[C@@H]3COP(=O)(S)O[C@H]3C[C@H](n4cc(C)c(=O)[nH]c4=O)O[C@@H]3COP(=O)(S)O[C@H]3[C@@H](O)[C@H](n4cnc5c(=O)[nH]c(N)nc54)O[C@@H]3COP(=O)(S)O[C@H]3C[C@H](n4cc(C)c(=O)[nH]c4=O)O[C@@H]3COP(=O)(S)O[C@H]3[C@@H](O)[C@H](n4ccc(N)nc4=O)O[C@@H]3COP(=O)(S)O[C@H]3C[C@H](n4cc(C)c(=O)[nH]c4=O)O[C@@H]3CO)O2)c(=O)[nH]c1=O (some centres undefined) | 0.03 ng/mL | Active | 0.3 ng/mL
Cc1cn([C@H]2C[C@H](OCC[C@H](O)COP(=O)(S)O[C@H]3C[C@H](n4cc(C)c(=O)[nH]c4=O)O[C@@H]3COP(=O)(S)O[C@H]3[C@@H](O)[C@H](n4ccc(N)nc4=O)O[C@@H]3COP(=O)(S)O[C@H]3C[C@H](n4cc(C)c(=O)[nH]c4=O)O[C@@H]3COP(=O)(S)O[C@H]3C[C@H](n4cc(C)c(=O)[nH]c4=O)O[C@@H]3COP(=O)(S)O[C@H]3C[C@H](n4ccc5c(=O)[nH]c(N)nc54)O[C@@H]3COP(=O)(S)O[C@H]3[C@@H](O)[C@H](n4ccc(N)nc4=O)O[C@@H]3COP(=O)(S)O[C@H]3C[C@H](n4cc(C)c(=O)[nH]c4=O)O[C@@H]3COP(=O)(S)O[C@H]3[C@@H](O)[C@H](n4cnc5c(=O)[nH]c(N)nc54)O[C@@H]3COP(=O)(S)O[C@H]3C[C@H](n4cc(C)c(=O)[nH]c4=O)O[C@@H]3COP(=O)(S)O[C@H]3[C@@H](O)[C@H](n4ccc(N)nc4=O)O[C@@H]3COP(=O)(S)O[C@H]3C[C@H](n4cc(C)c(=O)[nH]c4=O)O[C@@H]3CO)[C@@H](COP(=O)(S)O[C@H]3[C@@H](O)[C@H](n4ccc(N)nc4=O)O[C@@H]3COP(=O)(S)O[C@H]3C[C@H](n4cc(C)c(=O)[nH]c4=O)O[C@@H]3COP(=O)(S)O[C@H]3C[C@H](n4cc(C)c(=O)[nH]c4=O)O[C@@H]3COP(=O)(S)O[C@H]3C[C@H](n4ccc5c(=O)[nH]c(N)nc54)O[C@@H]3COP(=O)(S)O[C@H]3[C@@H](O)[C@H](n4ccc(N)nc4=O)O[C@@H]3COP(=O)(S)O[C@H]3C[C@H](n4cc(C)c(=O)[nH]c4=O)O[C@@H]3COP(=O)(S)O[C@H]3[C@@H](O)[C@H](n4cnc5c(=O)[nH]c(N)nc54)O[C@@H]3COP(=O)(S)O[C@H]3C[C@H](n4cc(C)c(=O)[nH]c4=O)O[C@@H]3COP(=O)(S)O[C@H]3[C@@H](O)[C@H](n4ccc(N)nc4=O)O[C@@H]3COP(=O)(S)O[C@H]3C[C@H](n4cc(C)c(=O)[nH]c4=O)O[C@@H]3CO)O2)c(=O)[nH]c1=O (some centres undefined) | 0.99 ng/mL | Active | 0.54 ng/mL
Cc1cn([C@H]2C[C@H](OCCOCCOCCOCCOP(=O)(S)O[C@H]3C[C@H](n4cc(C)c(=O)[nH]c4=O)O[C@@H]3COP(=O)(S)O[C@H]3[C@@H](O)[C@H](n4ccc(N)nc4=O)O[C@@H]3COP(=O)(S)O[C@H]3C[C@H](n4cc(C)c(=O)[nH]c4=O)O[C@@H]3COP(=O)(S)O[C@H]3C[C@H](n4cc(C)c(=O)[nH]c4=O)O[C@@H]3COP(=O)(S)O[C@H]3C[C@H](n4ccc5c(=O)[nH]c(N)nc54)O[C@@H]3COP(=O)(S)O[C@H]3[C@@H](O)[C@H](n4ccc(N)nc4=O)O[C@@H]3COP(=O)(S)O[C@H]3C[C@H](n4cc(C)c(=O)[nH]c4=O)O[C@@H]3COP(=O)(S)O[C@H]3[C@@H](O)[C@H](n4cnc5c(=O)[nH]c(N)nc54)O[C@@H]3COP(=O)(S)O[C@H]3C[C@H](n4cc(C)c(=O)[nH]c4=O)O[C@@H]3COP(=O)(S)O[C@H]3[C@@H](O)[C@H](n4ccc(N)nc4=O)O[C@@H]3COP(=O)(S)O[C@H]3C[C@H](n4cc(C)c(=O)[nH]c4=O)O[C@@H]3CO)[C@@H](COP(=O)(S)O[C@H]3[C@@H](O)[C@H](n4ccc(N)nc4=O)O[C@@H]3COP(=O)(S)O[C@H]3C[C@H](n4cc(C)c(=O)[nH]c4=O)O[C@@H]3COP(=O)(S)O[C@H]3C[C@H](n4cc(C)c(=O)[nH]c4=O)O[C@@H]3COP(=O)(S)O[C@H]3C[C@H](n4ccc5c(=O)[nH]c(N)nc54)O[C@@H]3COP(=O)(S)O[C@H]3[C@@H](O)[C@H](n4ccc(N)nc4=O)O[C@@H]3COP(=O)(S)O[C@H]3C[C@H](n4cc(C)c(=O)[nH]c4=O)O[C@@H]3COP(=O)(S)O[C@H]3[C@@H](O)[C@H](n4cnc5c(=O)[nH]c(N)nc54)O[C@@H]3COP(=O)(S)O[C@H]3C[C@H](n4cc(C)c(=O)[nH]c4=O)O[C@@H]3COP(=O)(S)O[C@H]3[C@@H](O)[C@H](n4ccc(N)nc4=O)O[C@@H]3COP(=O)(S)O[C@H]3C[C@H](n4cc(C)c(=O)[nH]c4=O)O[C@@H]3CO)O2)c(=O)[nH]c1=O (some centres undefined) | 0.03 ng/mL | Active | 0.14 ng/mL
